Active and inactive are the calls of the source. No cut-off for these calls is given here.
Columns and labels:
Melanocortin receptor 4 [1] = biological target: T1, Melanocortin receptor 4 (Homo sapiens, UniProt P32245); assay: Displacement of Eu-NDP-alpha-MSH from human melanocortin 4 receptor expressed in HEK293 cells; assay type: cell-based
How it was run: (§1)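 HEK293 cells overexpressing hMC4R, plated at 12,000 cells/well and grown 3 days. Incubated 40 min at 37 °C, washed 4 times in Tris-HCl/BSA/NaCl, then enhancement solution added for 30 min at 37 °C before time-resolved Eu read-out. IC50 averaged over n independent experiments, each in quadruplicate.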

Melanocortin receptor 4 [2] = biological target: T1, Melanocortin receptor 4; assay: Displacement of Eu-NDP-alpha-MSH from human melanocortin 4 receptor expressed in HEK293 cells at 1 pM to 10 uM; assay type: cell-based; how it was run: as §1

T1 sequence (P32245 whole entry): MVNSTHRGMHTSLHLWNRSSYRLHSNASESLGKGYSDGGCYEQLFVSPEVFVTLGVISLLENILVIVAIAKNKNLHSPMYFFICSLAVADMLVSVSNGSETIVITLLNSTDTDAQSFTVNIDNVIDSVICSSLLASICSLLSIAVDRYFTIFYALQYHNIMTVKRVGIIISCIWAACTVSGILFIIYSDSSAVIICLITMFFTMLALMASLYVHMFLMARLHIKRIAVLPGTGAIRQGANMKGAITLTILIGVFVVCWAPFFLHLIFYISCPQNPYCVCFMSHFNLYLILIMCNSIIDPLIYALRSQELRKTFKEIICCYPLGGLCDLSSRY

## C#CCCCC(=O)N[C@@H](Cc1cnc[nH]1)C(=O)N[C@H](Cc1ccccc1)C(=O)N[C@@H](CCCNC(=N)N)C(=O)N[C@@H](Cc1c[nH]c2ccccc12)C(N)=O
Melanocortin receptor 4 [1]
  IC50: 0.9 µM

## CC(C)C(O)CCC(C)C(O)CCC(C)C(CCC(O)C(C)CCC(O)C(C)CCC(OCCCCCCn1cc(CCCC(=O)N[C@@H](Cc2cnc[nH]2)C(=O)N[C@@H](Cc2ccccc2)C(=O)N[C@@H](CCCNC(=N)N)C(=O)N[C@@H](Cc2c[nH]c3ccccc23)C(N)=O)nn1)C(C)C)OCCCCCCn1cc(CCCC(=O)N[C@@H](Cc2cnc[nH]2)C(=O)N[C@@H](Cc2ccccc2)C(=O)NC(CCCNC(=N)N)C(=O)N[C@@H](Cc2c[nH]c3ccccc23)C(N)=O)nn1 (single isomer, unassigned)
Melanocortin receptor 4 [1]
  IC50: 0.4 µM

## CC(C)C(O)CCC(C)C(O)CCC(C)C(O)CCC(OCCCCCCn1cc(CCCC(=O)N[C@@H](Cc2cnc[nH]2)C(=O)N[C@H](Cc2ccccc2)C(=O)N[C@@H](CCCN=C(N)N)C(=O)N[C@@H](Cc2c[nH]c3ccccc23)C(N)=O)nn1)C(C)CCC(O)C(C)CCC(O)C(C)C (some centres not stated)
Melanocortin receptor 4 [1]
  IC50: 3.3 µM

## CC(C)C(O)CCC(C)C(O)CCC(C)C(CCC(O)C(C)CCC(O)C(C)CCC(OCCCCCCn1cc(CCCC(=O)N[C@@H](CO)C(N)=O)nn1)C(C)C)OCCCCCCn1cc(CCCC(=O)N[C@@H](CO)C(N)=O)nn1 (some centres not stated)
Melanocortin receptor 4 [2]
  Activity: inactive

## CC(C)C(O)CCC(C)C(O)CCC(C)C(O)CCC(OCCCCCCn1cc(CCCC(=O)N[C@@H](CO)C(N)=O)nn1)C(C)CCC(O)C(C)CCC(O)C(C)C (some centres not stated)
Melanocortin receptor 4 [2]
  Activity: inactive

## N=C(N)NCCC[C@H](NC(=O)C(Cc1ccccc1)NC(=O)[C@@H](N)Cc1cnc[nH]1)C(=O)N[C@@H](Cc1c[nH]c2ccccc12)C(=O)O (stereo in doubt)
Melanocortin receptor 4 [1]
  IC50: 1.1 µM

## C#CCCCC(=O)N[C@@H](CO)C(N)=O
Melanocortin receptor 4 [2]
  Activity: inactive

Reference: ChEMBL document CHEMBL1145351, “Squalene-derived flexible linkers for bioactive peptides” (Bioorg Med Chem Lett, 2007)
